Source: PubChem
APP transl inh: inhibitors of APP translation via 5'UTR reporter, primary screen, APP 5'UTR luciferase, SH-SY5Y cells; 190,000 compounds, 0.82% hits; SH-SY5Y APP 5'UTR-luciferase reporter, luminescence; inhibition, % at 2 µM; AID 1285, 2008;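 active means inhibition above a set limit, derived from the sample mean plus 3 SD, cut at about 45% in these data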
Ba/F3 V617F tox: reduced viability of JAK2V617F-dependent Ba/F3 cells, primary screen, JAK2V617F inhibitor project, cell-based, Ba/F3 EpoR-JAK2V617F, luminescence; ATP luminescence; inhibition, % at 5.6 µM; AID 1446, 2008; 220,000 compounds, 1.1% hits;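 active means inhibition above the campaign mean plus 3 SD over all tested compounds, cut at about 24% in these data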;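 further: cytokine-independent growth of Ba/F3 cells driven by EpoR plus mutant JAK2; 0% = DMSO-treated cells and 100% = JAK inhibitor I control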
MT stabilize HCS: microtubule stabilizers in HeLa cells, primary screen, imaging, high-content imaging; 200,000 compounds, 0.83% hits; AID 2205, 2009; HeLa tubulin immunostaining HCS, 24 h; share of cells brighter than vehicle mean+2SD; % tubulin-high responders, % at 10 µM;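 active means plate Z-score above 3 for both tubulin-high and condensed-nucleus cell shares, with cell loss under 80%, at 10 µM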;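 further: anti alpha tubulin signal scored within the nucleus-defined area of each cell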
IEC-6 cytotox: cytotoxicity in IEC-6 intestinal epithelial cells, primary screen, cytotoxicity control for KLF5 inhibitor project, cell-based, luminescence. IEC-6 cytotoxicity, luminescence viability. inhibition, % at 5 µM. 290,000 compounds, 0.78% hits. AID 1825, 2009; in the data active means inhibition above about 22%;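 further: 0% = plate median of test compound wells and 100% = cytotoxic reference compound wells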
bCat nuc transl: modulators of beta-catenin nuclear translocation, primary screen, imaging, HeLa cells, immunofluorescence, high-content; nuclear translocation activity, % at 5 µM; 190,000 compounds, 0.3% hits; AID 1665, 2009;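 active means nuclear translocation activity above 50% at 5 µM, with a well cell count of 50 or more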;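 further: per-cell ratio of nuclear to cytoplasmic median beta-catenin stain intensity; plate controls were DMSO negative control for no effect and GSK-3 inhibitor IX positive control for full effect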
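System: HeLa cells, endogenous beta-catenin; compound dosing: 5 µM primary single dose, 0.1% DMSO, 0.02–20 µM confirmation series; incubation: 24 h compound exposure at 37°C, 5% CO2; signal: beta-catenin immunofluorescence imaging with DAPI; evaluation: % activation, nuclear-to-cytoplasmic median beta-catenin signal ratio per cell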
BaF3 parental: parental Ba/F3 cell viability inhibition, counter-screen for JAK2V617F inhibitor project, murine pro-B, CellTiter-Glo luminescence; CellTiter-Glo ATP luminescence; inhibition, % at 5.6 µM; 220,000 compounds, 1.1% hits; AID 1486, 2009;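 active means inhibition above a per-campaign cutoff, the mean inhibition of all tested compounds plus 3 SD, cut at about 27% in these data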;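 further: 0% = DMSO wells and 100% = JAK Inhibitor I control wells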
* = called active by the depositor; . = no result shown. This is a sample that favours compounds with a hit; in the whole collection about 2.2% have one here.

SMILES	APP transl inh	Ba/F3 V617F tox	MT stabilize HCS	IEC-6 cytotox	bCat nuc transl	BaF3 parental
COc1ccccc1CC(=O)NCc1nn(-c2ccccc2)nc1C	.	1	.	2	-1	-4
N#C/C(=C\c1cccn1-c1ccccc1)C(=O)NC1CCCCC1	-6	0	30*	0	3	7
CN(C)c1ccc(/C=C(\C#N)c2ccccc2)cc1	.	83*	.	74*	-2	76*
CC1(C(=O)NNC(=O)c2ccc(=O)oc2)CC1Br (centres undefined)	.	0	.	-3	-2	28*
NC(=O)CN1CCN(CCN2C(=O)c3cccc4cccc(c34)C2=O)CC1	.	.	.	6	.	.
O=C(/C=C/c1ccccc1)Nc1cc(NC(=O)/C=C/c2ccccc2)cc(C(=O)O)c1	.	.	.	-4	.	.
CCn1c(CNc2ccc(F)cc2)nnc1SCCN1CCCCC1	-7	-3	5	-2	-2	93*
Cc1cccc(NC(=O)CN2CCOCC2)c1C	.	.	.	-1	.	.
Cc1ccc(C(=O)N2C(CC(=O)Nc3ccc(Cl)cc3)C(=O)NC3CCCCC32)cc1 (centres undefined)	-8	2	20*	3	0	9
Nc1ccc2oc(-c3cc(Br)ccc3Cl)nc2c1	46*	33*	7	6	3	38*
O=C(Nc1nc2ccc(F)cc2s1)C1CCN(S(=O)(=O)c2cc([N+](=O)[O-])ccc2Cl)CC1	-8	11	2	-7	2	5
Cc1ccc2[nH]c(=O)c(CN(Cc3ccco3)C(=O)c3ccncc3)cc2c1	10	0	14*	-3	-3	7
CC1(C)Cc2c(cnn2-c2ccccc2)C(NC(=O)CCCn2cncn2)C1 (centres undefined)	.	.	.	1	.	.
CCCc1nnc(NC(=O)CCC(=O)NCCc2ccc(OC)c(OC)c2)s1	73*	-3	4	-1	-2	-4
CC1(C)C2CCC1(C)C(OCCNCCOC(=O)Nc1ccccc1)C2 (centres undefined)	.	-1	.	2	0	-2
CCOC(=O)c1cc2c(ccn2C)n1CC(=O)N1CCN(c2ccccc2)CC1	-3	0	4	5	-2	7
CCc1nn(-c2cc(Cl)ccc2OC)c2c1C(=O)CCC2	-4	0	27*	-2	11	1
O=C(Nc1cccs1)Nc1c(F)c(F)c(F)c(F)c1F	-19	43*	3	4	.	52*
CC(=O)/C=C1\N(C)c2ccc(C)cc2C1(C)C	12	42*	2	-2	-1	39*
CCC(O)CNc1nc(SC)nc2sc3c(c12)CCN(C)C3 (centres undefined)	-2	-2	3	-5	-4	57*
CC12CCC(C(=O)N/N=C/c3ccc(O)cc3)(OC1=O)C2(C)C (centres undefined)	.	1	.	-1	-1	-2
COc1cccc(NC(=O)c2ccc3nc(C)sc3c2)c1	.	.	.	0	.	.
COC(=O)CCCCCCCCCC[N+]1(C)CCCCC1	2	1	3	8	-3	2
CC[N+]1(CC)CC2=Cc3c(ccc4ccccc34)CC2C1 (centres undefined)	4	70*	1	0	.	61*
O=S(=O)(c1ccccc1)N1N=C(c2ccc(Br)cc2)CC1c1ccco1 (centres undefined)	.	.	.	2	.	.
CCC(C)NC(=S)Nc1ccc(C(=O)OC)cc1 (centres undefined)	-26	7	5	10	3	50*
Cn1c(O)c(N=Nc2ccccc2[N+](=O)[O-])c2ccccc21	.	.	.	6	.	.
CCOC(=O)c1c(C)[nH]c(C(=O)CSc2nccc(C)n2)c1C	-80	2	3	1	.	5
CCCOc1ccc(C(=O)C(c2ccccc2)N2CCOCC2)cc1 (centres undefined)	4	-1	6	2	1	4
CCC(C)(C)c1ccc(OCCCC[n+]2ccccc2)c(C(C)(C)CC)c1	-7	100*	80	6	.	85*
